Measured values pooled from the literature.
Protocols differ between the studies behind these lines.
Target: Serine/threonine-protein kinase Sgk1 (SGK1, Homo sapiens, UniProt O00141)
Residues used in one study (O00141 1-431): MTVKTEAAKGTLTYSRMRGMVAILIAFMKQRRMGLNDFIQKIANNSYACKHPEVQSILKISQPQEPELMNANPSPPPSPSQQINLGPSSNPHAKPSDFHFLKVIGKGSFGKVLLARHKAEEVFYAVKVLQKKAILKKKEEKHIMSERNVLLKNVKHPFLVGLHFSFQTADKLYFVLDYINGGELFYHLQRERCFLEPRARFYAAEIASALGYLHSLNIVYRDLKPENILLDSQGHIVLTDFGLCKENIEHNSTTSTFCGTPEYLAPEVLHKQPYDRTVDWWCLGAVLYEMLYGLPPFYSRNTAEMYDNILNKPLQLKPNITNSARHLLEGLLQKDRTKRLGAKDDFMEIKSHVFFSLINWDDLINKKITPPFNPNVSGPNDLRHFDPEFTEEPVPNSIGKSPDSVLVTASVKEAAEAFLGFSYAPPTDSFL

SMILES | effect on | method | concentration | remaining binding
Cc1cnc(Nc2ccc(C(=O)N3CCC(N4CCCC4)CC3)cc2)nc1-c1cc2ccccc2s1 | binding | competition with immobilised ligand | 1 µM | 0.2%
CCN1CCN(Cc2ccc(C(=O)Nc3ccc(C)c(Oc4ccc5c(c4)CC(=O)N5)c3)cc2C(F)(F)F)CC1 | binding | competition with immobilised ligand | 1 µM | 79%
CNCc1ccccc1-c1csc([C@H](C)Nc2nc(C)nc3cc(OC)c(OC)cc23)c1 | cell-free assay | competition with immobilised ligand | 1 µM | 91%
c1cncc(-c2cccc(Nc3nccc(NC4CCCCC4)n3)c2)c1 | binding | competition with immobilised ligand | 10 µM | 92%
Cc1cc(NC(=O)c2cccc(S(F)(F)(F)(F)F)c2)cc(-n2ccn3nc(-c4cccnc4)cc23)c1 | cell-free assay | competition with immobilised ligand | 1 µM | 81.3%
O=C(Nc1c[nH]nc1C(=O)NC1CCNCC1)c1cc(F)cc(F)c1 | binding | competition with immobilised ligand | 1 µM | 100%
CC1=C(C#N)[C@@H](c2ccc3[nH]nc(C)c3c2)C(C#N)=C(c2ccc(Cl)cc2)N1 | cell-free assay | competition with immobilised ligand | 1 µM | 100%
CN(C)c1nccc(-c2cnc3ncccn23)n1 | binding | – | 1 µM | 79%
C=CC(=O)N1CCC(C(=O)NCC(=O)N2CCN(c3nc(-c4cnc(N)nc4C(F)F)nc(N4CCOCC4)n3)CC2)CC1 | binding | competition with immobilised ligand | 1 µM | 85%
COc1cnc(Nc2cccc(S(N)(=O)=O)c2)nc1N1CCN(c2ccccc2)CC1 | binding | competition with immobilised ligand | 1 µM | 76%
CN(C)c1ncc(F)c(-c2cnn3ncccc23)n1 | binding | – | 1 µM | 79%
O=C(NCCCN1CCOCC1)c1ccc(Nc2ncc(Cl)c(-c3ccc(Cl)s3)n2)cc1 | binding | competition with immobilised ligand | 1 µM | 5.8%
CN(C)C(=O)Cn1cc(-c2nc([C@@](C)(c3ccc(-c4cnc(N)nc4)cc3)C3CC3)no2)cn1 | cell-free assay | competition with immobilised ligand | 1 µM | 91%
O=C(c1ccc(Nc2ncc(Cl)c(-c3ccc(Cl)s3)n2)cc1)N1CCC(N2CCCC2)CC1 | binding | competition with immobilised ligand | 1 µM | 0.1%
COc1ccnn2ncc(-c3ccnc(N(C)C)n3)c12 | binding | – | 1 µM | 80%
FC(F)(F)Oc1cccc(-c2cnc3ccc(-c4ccncc4)nn23)c1 | binding | competition with immobilised ligand | 5 µM | 75%
N[C@@H]1CCN(c2nccc(-c3cnn4ncccc34)n2)C1 | binding | – | 1 µM | 100%
CS(=O)(=O)c1cc(C2(NC(=O)c3cncc4c3cnn4-c3ccc(F)cc3)CC2)ccn1 | cell-free assay | competition with immobilised ligand | 1 µM | 97%
C[C@@H]1CCN(c2nccc(-c3cnn4ncccc34)n2)C1 | binding | – | 1 µM | 58%
Nc1ncc2c(n1)-c1c([nH]c3ccc(C#CC4CC4)cc13)CCCC2 | binding | competition with immobilised ligand | 1 µM | 88%
CN(CCCC(F)(F)F)c1nccc(-c2cnn3ncccc23)n1 | binding | – | 1 µM | 85%
O=C1NC(c2ccccn2)Sc2ccccc21 (stereo not shown) | cell-free assay | competition with immobilised ligand | 1 µM | 87%
